Published values of several laboratories.
Each line is one published result; the experiments were not run side by side.
Target: Receptor-interacting serine/threonine-protein kinase 2 (RIPK2, Homo sapiens, UniProt O43353)

For N#CCCc1ccc2c(c1)-c1[nH]c3ccc([N+](=O)[O-])cc3c1CC(=O)N2, the remaining signal was 21.5% (cell-free assay; 0.5 µM).
With CNC(=O)c1cc2c(Oc3ccc(NC(=O)C4(C(=O)Nc5ccc(F)cc5)CC4)cc3)ccnc2cc1OC the inhibition was 74% (enzyme activity, inhibitor, radiometric; 1 µM).
The remaining activity of Cc1ccc(C(=O)Nc2ccc(CN3CCN(C)CC3)c(C(F)(F)F)c2)cc1C#Cc1cnc2cccnn12 is reported as 43% (enzyme activity, inhibitor; 23.5 nM).
CCN(CC)c1ccc(C2=NNC(=O)CC2C)cc1[N+](=O)[O-] (centres unmarked) gave a remaining activity of 91% (enzyme activity, inhibitor; 10 µM).
With C[C@H](NC(=O)c1cnc2n1[C@](C)(Cc1ccc(C#N)cc1)C(=O)N2c1cc(Cl)c(F)c(Cl)c1)C(=O)NC1(c2ccccn2)CC1 the remaining binding was 68% (cell-free assay, competition with immobilised ligand; 1 µM).
O=C(Nc1cnn(-c2csc(C(=O)NC3COC3)c2)c1)Nc1ccccc1Cl gave a remaining activity of 120% (enzyme activity, inhibitor; 5 µM).
CC(C)(C)c1nc2c(s1)c1nc(N)ncc1c1ccc(NS(=O)(=O)c3c(F)cccc3F)c(F)c12 has a remaining activity of 70% (enzyme activity, inhibitor, radiometric; 1 µM).
CN1CCN(c2cnc3c(C4CCN(C(=O)c5ccc(OC(F)(F)F)cc5N)CC4)ncnc3c2)CC1 gave a remaining binding of 100% (cell-free assay, competition with immobilised ligand; 1 µM).
For Oc1ccc(-c2nc(-c3ccncc3)c(-c3ccc(F)cc3)[nH]2)cc1, the remaining signal was 46.8% (cell-free assay; 0.5 µM).
COc1cc(Cl)c(C(=O)N[C@@H](CN[C@H]2CC[C@@H](N)CC2)Cc2ccc(C#N)cc2)cc1-c1ccc(CN[C@H](C)c2ccc(C)cc2)o1 gave a remaining activity of 100% (enzyme activity, inhibitor; 1 µM).
Cc1ccc(NC(=O)c2ccc(C)c(C(F)(F)F)c2)cc1C#Cc1nn(C2CCC(O)CC2)c2ncnc(N)c12 (centres unmarked) gave a remaining signal of 21% (cell-free assay; 10 µM).
For CCc1ccccc1C(=O)Nc1n[nH]c2c(C)c(F)c(C3C(C#N)=C(C)N(C)C(C)=C3C#N)cc12, the remaining binding was 100% (cell-free assay, competition with immobilised ligand; 1 µM).
For FC(F)(F)Oc1cccc(-c2cnc3ccc(-c4ccncc4)nn23)c1, the activity vs control was 22% (enzyme activity, inhibitor, radiometric; 5 µM).
O=C1NC(=O)c2cc(Nc3ccc(F)cc3)c(Nc3ccc(F)cc3)cc21 has a remaining signal of 95% (cell-free assay; 0.5 µM).
With CNCc1ccc(-c2cc(-c3nc(-c4ccc(S(=O)(=O)C(C)C)cc4)cnc3N)on2)cc1 the inhibition was 26% (enzyme activity, inhibitor; 2 µM).
With O=C1Nc2ccc(Cl)cc2C1=Cc1cc(Cl)c(O)c(Cl)c1 the remaining signal was 50.2% (cell-free assay; 0.5 µM).
COc1cc(-c2cn(C3CCc4ccccc4N(CC(F)(F)F)C3=O)nn2)ccc1-n1ccc(C)n1 (centres unmarked) gave a remaining binding of 93% (cell-free assay, competition with immobilised ligand; 1 µM).
With COc1cc(Nc2cnc(C#N)c(O[C@H](C)CN(C)C)n2)ncc1-c1cnn(C)c1 the remaining activity was 97% (enzyme activity, inhibitor, radiometric; 1 µM).
F[C@@H]1CCN(c2nccc(-c3cnn4ncccc34)n2)C1 gave a remaining binding of 100% (binding; 1 µM).
For Cc1cnc(NC2CCOCC2)nc1-n1cnc(C(=O)NC(CN)c2cc(F)cc(Cl)c2)c1 (centres unmarked), the remaining activity was 90% (enzyme activity, inhibitor, radiometric; 1 µM).
The remaining activity of O=C(Nc1cnn(-c2csc(C(=O)NC3COC3)c2)c1)Nc1c(F)cccc1Cl is reported as 80.2% (enzyme activity, inhibitor; 5 µM).
C[C@H](c1ccc(F)cc1)N(Cc1cccc(C(=O)O)c1)C(=O)c1cnc2ccccc2c1 has a remaining binding of 82% (cell-free assay, competition with immobilised ligand; 1 µM).
With CCN(CC)CCNC(=O)c1c(C)[nH]c(/C=C2\C(=O)Nc3ccc(F)cc32)c1C the inhibition was 24% (enzyme activity, inhibitor; 10 µM).
With CCS(=O)(=O)c1cc2cc(C[C@](O)(CC(C)(C)c3ccc(F)cc3C(N)=O)C(F)(F)F)[nH]c2cn1 the remaining binding was 67% (cell-free assay, competition with immobilised ligand; 1 µM).
With FC(F)c1nc2ccccc2n1-c1nc(N2CCOCC2)nc(N2CCOCC2)n1 the remaining activity was 89% (enzyme activity, inhibitor; 10 µM).
The remaining binding of C[C@@H]1CN(c2cc(-c3n[nH]c4ccc(OC5(C)CC5)cc34)ncn2)C[C@H](C)O1 is reported as 100% (cell-free assay, competition with immobilised ligand; 0.1 µM).
Nc1ncnc2occ(-c3ccc(NC(=O)Nc4cc(C(F)(F)F)ccc4F)cc3)c12 gave a remaining signal of 4.2% (cell-free assay, inhibitor; 20 µM).
With NS(=O)(=O)c1cc(NC(=O)C2(c3ccccc3Cl)CC2)ccc1Oc1cccc(Cl)c1 the remaining binding was 93% (cell-free assay, competition with immobilised ligand; 1 µM).
Cn1cnc(Br)c1C1=CN(c2ncnc3[nH]cnc23)CCS1 has an inhibition of 34% (enzyme activity, inhibitor, radiometric; 2 µM).
